Experimental data: ChEMBL document CHEMBL5335840, “Stereoselective synthesis and antiproliferative activity of allo-gibberic acid-based 1,3-aminoalcohol regioisomers” (RSC Med Chem, 2024)

Key:
[1] = system: HeLa; test: Antiproliferative activity against human HeLa cells assessed as inhibition of cell growth incubated for 72 hrs by MTT assay; type: functional, cell-based
Procedure, shortened: (§1)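 Cells kept in Eagle's MEM with 10% FBS, 1% non-essential amino acids and 1% antibiotic-antimycotic at 37 °C, 5% CO2. Seeded at 5000 cells per well and incubated overnight before compound addition. Growth inhibition tested at 10 and 30 μM, IC50 from 1.0–30.0 μM (four concentrations). MTT added for 4 h, formazan dissolved in DMSO, absorbance read at 545 nm. Untreated control, two experiments of five wells.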

[2] = system: SiHa; test: Antiproliferative activity against human SiHa cells assessed as inhibition of cell growth incubated for 72 hrs by MTT assay; type: functional, cell-based; procedure, shortened: as §1
[3] = system: MCF7; test: Antiproliferative activity against human MCF7 cells assessed as inhibition of cell growth incubated for 72 hrs by MTT assay; type: functional, cell-based; settings: MCF7, 72 h; procedure, shortened: as §1
[4] = system: MDA-MB-231; test: Antiproliferative activity against human MDA-MB-231 cells assessed as inhibition of cell growth incubated for 72 hrs by MTT assay; type: functional, cell-based; settings: MDA-MB-231, 72 h; procedure, shortened: as §1
[5] = Cytotoxicity against mouse NIH/3T3 cells assessed as inhibition of cell growth incubated for 72 hrs by MTT assay; type: toxicity, cell-based, NIH3T3; procedure, shortened: as §1
[6] = system: A2780; test: Antiproliferative activity against human A2780 cells assessed as inhibition of cell growth incubated for 72 hrs by MTT assay; type: functional, cell-based; settings: A2780, 72 h; procedure, shortened: as §1

Compound `CCOC(=O)[C@H]1c2c(C)cccc2[C@H]2CC[C@@]3(CO)C[C@]21C[C@@H]3N[C@@H](C)c1cccc2ccccc12` has an IC50 [1] of 20.7 µM, an IC50 [2] of 22.3 µM and an IC50 [3] of 3.43 µM. It also gave an IC50 [4] of 10.4 µM and an IC50 at 72 h [5] of 6.02 µM.

Work on `CCOC(=O)[C@H]1c2c(C)cccc2[C@H]2CC[C@@]3(CO)C[C@]21C[C@@H]3N[C@H](C)c1cccc2ccccc12` yielded an IC50 [1] of 18.6 µM, an IC50 [2] of 22.7 µM and an IC50 [3] of 7.07 µM. For the same compound, the IC50 [4] was 19.3 µM, the IC50 [6] was 4.57 µM and the IC50 at 72 h [5] was 14.5 µM.

Work on `CCOC(=O)[C@H]1c2c(C)cccc2[C@H]2CC[C@@]3(CO)C[C@]21C[C@@H]3NCc1cc(Br)ccc1O` yielded an IC50 [1] of 5.06 µM, an IC50 [2] of 21.9 µM and an IC50 [3] of 3.85 µM. The IC50 [4] was 6.48 µM, the IC50 [6] was 5.08 µM and the IC50 at 72 h [5] was 19.7 µM.

In the case of `CCOC(=O)[C@H]1c2c(C)cccc2[C@H]2CC[C@@]3(CNCc4cc(Br)ccc4O)C[C@]21C[C@H]3O`, the IC50 [1] is reported as 4.71 µM, the IC50 [2] is reported as 20.6 µM and the IC50 [3] is reported as 2.42 µM. For the same compound, the IC50 [4] was 4.99 µM, the IC50 [6] was 5.39 µM and the IC50 at 72 h [5] was 13 µM.

With `CCOC(=O)[C@H]1c2c(C)cccc2[C@H]2CC[C@@]3(CN[C@@H](C)c4ccc5ccccc5c4)C[C@]21C[C@H]3O` the IC50 [1] was 5.1 µM, the IC50 [2] was 4.36 µM and the IC50 [3] was 3.66 µM. It also gave an IC50 at 72 h [5] of 4.62 µM.

For `CCOC(=O)[C@H]1c2c(C)cccc2[C@H]2CC[C@@]3(CNCc4ccc(F)cc4)C[C@]21C[C@H]3O`, the IC50 [1] was 18.8 µM, the IC50 [2] was 8.4 µM and the IC50 [3] was 4.4 µM. It also gave an IC50 [4] of 7.71 µM and an IC50 at 72 h [5] of 15.2 µM.

For `CCOC(=O)[C@H]1c2c(C)cccc2[C@H]2CC[C@@]3(CNCc4ccc(OC)cc4)C[C@]21C[C@H]3O`, the IC50 [1] was 12.9 µM, the IC50 [2] was 17.7 µM and the IC50 [3] was 4.08 µM. For the same compound, the IC50 [4] was 6.5 µM, the IC50 [6] was 13.8 µM and the IC50 at 72 h [5] was 14.7 µM.

Work on `CCOC(=O)[C@H]1c2c(C)cccc2[C@H]2CC[C@@]3(CO)C[C@]21C[C@@H]3NCCc1c[nH]c2ccccc12` yielded an IC50 [1] of 4.01 µM, an IC50 [2] of 4.12 µM and an IC50 [3] of 3.14 µM. For the same compound, the IC50 [4] was 4.71 µM, the IC50 [6] was 4.57 µM and the IC50 at 72 h [5] was 13 µM.

In the case of `CCOC(=O)[C@H]1c2c(C)cccc2[C@H]2CC[C@]3(O)C[C@@]21C[C@]3(O)CN[C@@H](C)c1cccc2ccccc12`, the IC50 [1] is reported as 4.38 µM, the IC50 [2] is reported as 4.38 µM and the IC50 [4] is reported as 4.38 µM. It also gave an IC50 [6] of 4.38 µM and an IC50 at 72 h [5] of 4.38 µM.
